Measured values reported in ChEMBL document CHEMBL1156136, “Hypoxia-activated prodrugs: substituent effects on the properties of nitro seco-1,2,9,9a-tetrahydrocyclopropa[c]benz[e]indol-4-one (nitroCBI) prodrugs of DNA minor groove alkylating agents” (J Med Chem, 2009).
Calls of active or inactive are those of the source. The calls are words filed in the database; no cut-off is given here.

Experiments:
SiHa [1] = experiment: Hypoxic cytotoxicity ratio, IC50 for human SiHa cells in oxic condition to IC50 for human SiHa cells in hypoxic condition; assay type: functional
Method in brief: (§1)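 Log-phase monolayers exposed to drug for 4 h under aerobic (20% O2) or anoxic (<20 ppm O2) conditions, then sulforhodamine B staining 5 days later. IC50 interpolated as concentration lowering cell density to 50% of same-plate controls. HCR = IC50(oxic)/IC50(hypoxic), mean of intraexperiment ratios. A549 P450R line is a stable transfectant with 9-fold higher cytochrome c reduction rate than parent.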

HT-29 [2] = experiment: Hypoxic cytotoxicity ratio, IC50 for human HT-29 cells in oxic condition to IC50 for human HT-29 cells in hypoxic condition by clonogenic assay; assay type: functional
[3] = Hypoxic cytotoxicity ratio, IC50 for human H1299 cells in oxic condition to IC50 for human H1299 cells in hypoxic condition; assay type: functional, NCI-H1299; method in brief: as §1
NCI-H460 [4] = experiment: Cytotoxicity against human H460 cells in hypoxic condition after 4 hrs by sulforhodamine B assay; assay type: functional, cell-based; settings: NCI-H460, 4 h; method in brief: as §1
HT-29 [5] = experiment: Cytotoxicity against human HT-29 cells in oxic condition after 4 hrs by sulforhodamine B assay; assay type: functional, cell-based; settings: HT-29, 4 h; method in brief: as §1
A549 [6] = experiment: Hypoxic cytotoxicity ratio, IC50 for human A549 cells in oxic condition to IC50 for human A549 cells in hypoxic condition; assay type: functional; method in brief: as §1
NCI-H460 [7] = experiment: Cytotoxicity against human H460 cells in oxic condition after 4 hrs by sulforhodamine B assay; assay type: functional, cell-based; settings: NCI-H460, 4 h; method in brief: as §1
SiHa [8] = experiment: Antitumor activity against human SiHa tumor bearing mouse assessed as cell kill at 42 umol/kg, iv; assay type: functional
Method in brief: (§2)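 SiHa xenografts grown subcutaneously (10⁷ cultured cells) in female homozygous nude CD1-Foxn1nu/nu mice, randomised at mean tumour diameter 8-10 mm. Single iv tail-vein dose, 42 μmol/kg, in 5% DMSO/20% PEG-400/75% lactate buffer pH 4.0. Given alone or 5 min after 15 Gy irradiation. Tumours excised 18 h later, enzymatically dissociated, clonogenic survivors per gram counted. Groups of 3-5 mice; ANOVA with Holm-Sidak on log data.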

C-33-A [9] = experiment: Cytotoxicity against human C33A cells in hypoxic condition after 4 hrs by sulforhodamine B assay; assay type: functional, cell-based; method in brief: as §1
[10] = Cytotoxicity against human H1299 cells in hypoxic condition after 4 hrs by sulforhodamine B assay; assay type: functional, cell-based; settings: NCI-H1299, 4 h; method in brief: as §1
HT-29 [11] = experiment: Cytotoxicity against human HT-29 cells assessed as cell kill in hypoxic condition by clonogenic assay; assay type: functional
Method in brief: (§3)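 Clonogenic assay on single-cell suspensions from dissociated HT29 spheroids, about 1 × 10⁶ cells/mL. Drug exposure 4 h at 37 °C under 5% CO2 in O2 or in N2. Colonies grown 14 days, methylene blue stained, >50 cells counted. Surviving fraction = PE(treated)/PE(control); C10 is the concentration giving 10% survival, from the fitted curve.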

A549 [12] = experiment: Cytotoxicity against human A549 cells overexpressing human NADPH/cytochrome P450 oxidoreductase in hypoxic condition after 4 hrs by sulforhodamine B assay; assay type: functional, cell-based; settings: A549, 4 h; method in brief: as §1
A549 [13] = experiment: Cytotoxicity against human A549 cells overexpressing human NADPH/cytochrome P450 oxidoreductase in oxic condition after 4 hrs by sulforhodamine B assay; assay type: functional, cell-based; settings: A549, 4 h; method in brief: as §1
C-33-A [14] = experiment: Hypoxic cytotoxicity ratio, IC50 for human C33A cells in oxic condition to IC50 for human C33A cells in hypoxic condition; assay type: functional; method in brief: as §1
C-33-A [15] = experiment: Cytotoxicity against human C33A cells in oxic condition after 4 hrs by sulforhodamine B assay; assay type: functional, cell-based; method in brief: as §1
HCT-116 [16] = experiment: Hypoxic cytotoxicity ratio, IC50 for human HCT116 cells in oxic condition to IC50 for human HCT116 cells in hypoxic condition; assay type: functional; method in brief: as §1
[17] = Cytotoxicity against human H1299 cells in oxic condition after 4 hrs by sulforhodamine B assay; assay type: functional, cell-based; settings: NCI-H1299, 4 h; method in brief: as §1
PC-3 [18] = experiment: Hypoxic cytotoxicity ratio, IC50 for human PC3 cells in oxic condition to IC50 for human PC3 cells in hypoxic condition; assay type: functional; method in brief: as §1
A-375 [19] = experiment: Hypoxic cytotoxicity ratio, IC50 for human A375 cells in oxic condition to IC50 for human A375 cells in hypoxic condition; assay type: functional; method in brief: as §1
SiHa [20] = experiment: Cytotoxicity against human SiHa cells in hypoxic condition after 4 hrs by sulforhodamine B assay; assay type: functional, cell-based; method in brief: as §1
SK-OV-3 [21] = experiment: Hypoxic cytotoxicity ratio, IC50 for human SKOV3 cells in oxic condition to IC50 for human SKOV3 cells in hypoxic condition; assay type: functional; method in brief: as §1
NCI-H460 [22] = experiment: Hypoxic cytotoxicity ratio, IC50 for human H460 cells in oxic condition to IC50 for human H460 cells in hypoxic condition; assay type: functional; method in brief: as §1
A-375 [23] = experiment: Cytotoxicity against human A375 cells in hypoxic condition after 4 hrs by sulforhodamine B assay; assay type: functional, cell-based; settings: A-375, 4 h; method in brief: as §1
SK-OV-3 [24] = experiment: Cytotoxicity against human SKOV3 cells in oxic condition after 4 hrs by sulforhodamine B assay; assay type: functional, cell-based; settings: SK-OV-3, 4 h; method in brief: as §1
HT-29 [25] = experiment: Cytotoxicity against human HT-29 cells assessed as surviving fraction in oxic condition at 30 uM by clonogenic assay; assay type: functional; method in brief: as §3
A-375 [26] = experiment: Cytotoxicity against human A375 cells in oxic condition after 4 hrs by sulforhodamine B assay; assay type: functional, cell-based; settings: A-375, 4 h; method in brief: as §1
PC-3 [27] = experiment: Cytotoxicity against human PC3 cells in oxic condition after 4 hrs by sulforhodamine B assay; assay type: functional, cell-based; settings: PC-3, 4 h; method in brief: as §1
PC-3 [28] = experiment: Cytotoxicity against human PC3 cells in hypoxic condition after 4 hrs by sulforhodamine B assay; assay type: functional, cell-based; settings: PC-3, 4 h; method in brief: as §1
Mus musculus = experiment: Toxicity in mouse at 100 umol/kg, ip; assay type: organism-based; settings: in vivo
A549 [29] = experiment: Cytotoxicity against human A549 cells in hypoxic condition after 4 hrs by sulforhodamine B assay; assay type: functional, cell-based; settings: A549, 4 h; method in brief: as §1
A549 [30] = experiment: Hypoxic cytotoxicity ratio, IC50 for oxic condition to IC50 for hypoxic condition in human A549 cells overexpressing human NADPH/cytochrome P450 oxidoreductase; assay type: functional; method in brief: as §1
SiHa [31] = experiment: Antitumor activity against human SiHa tumor bearing mouse assessed as log reduction of cell kill at 42 umol/kg, iv irradiated 5 mins before 15 Gy dose by cologenic assay; assay type: functional; method in brief: as §2
SiHa [32] = experiment: Cytotoxicity against human SiHa cells in oxic condition after 4 hrs by sulforhodamine B assay; assay type: functional, cell-based; method in brief: as §1
SK-OV-3 [33] = experiment: Cytotoxicity against human SKOV3 cells in hypoxic condition after 4 hrs by sulforhodamine B assay; assay type: functional, cell-based; settings: SK-OV-3, 4 h; method in brief: as §1
HCT-116 [34] = experiment: Cytotoxicity against human HCT116 cells in oxic condition after 4 hrs by sulforhodamine B assay; assay type: functional, cell-based; settings: HCT-116, 4 h; method in brief: as §1
HCT-116 [35] = experiment: Cytotoxicity against human HCT116 cells in hypoxic condition after 4 hrs by sulforhodamine B assay; assay type: functional, cell-based; settings: HCT-116, 4 h; method in brief: as §1
HT-29 [36] = experiment: Hypoxic cytotoxicity ratio, IC50 for human HT-29 cells in oxic condition to IC50 for human HT-29 cells in hypoxic condition; assay type: functional; method in brief: as §1
HT-29 [37] = experiment: Cytotoxicity against human HT-29 cells in hypoxic condition after 4 hrs by sulforhodamine B assay; assay type: functional, cell-based; settings: HT-29, 4 h; method in brief: as §1
A549 [38] = experiment: Cytotoxicity against human A549 cells in oxic condition after 4 hrs by sulforhodamine B assay; assay type: functional, cell-based; settings: A549, 4 h; method in brief: as §1

CN(C)CCOc1ccc2[nH]c(C(=O)N3CC(CCl)c4c3cc([N+](=O)[O-])c3cc(S(N)(=O)=O)ccc43)cc2c1 (centres undefined)
Ratio IC50 (SiHa [1]): 71
Ratio IC50 (HT-29 [2]): 125
Ratio IC50 [3]: 180
IC50 (NCI-H460 [4]): 110 nM
IC50 (HT-29 [5]): 4600 nM
Ratio IC50 (A549 [6]): 30
IC50 (NCI-H460 [7]): 3800 nM
Activity (SiHa [8]): inactive
IC50 (C-33-A [9]): 3 nM
IC50 [10]: 110 nM
C10 (HT-29 [11]): 0.4 µM
IC50 (A549 [12]): 6 nM
IC50 (A549 [13]): 860 nM
Ratio IC50 (C-33-A [14]): 240
IC50 (C-33-A [15]): 500 nM
Ratio IC50 (HCT-116 [16]): 110
IC50 [17]: 6300 nM
Ratio IC50 (PC-3 [18]): 180
Ratio IC50 (A-375 [19]): 19
IC50 (SiHa [20]): 34 nM
Ratio IC50 (SK-OV-3 [21]): 275
Ratio IC50 (NCI-H460 [22]): 36
IC50 (A-375 [23]): 150 nM
IC50 (SK-OV-3 [24]): 6900 nM
Activity (HT-29 [25]): >10%
IC50 (A-375 [26]): 2900 nM
IC50 (PC-3 [27]): 2900 nM
IC50 (PC-3 [28]): 37 nM
Activity (Mus musculus): Non-toxic
IC50 (A549 [29]): 35 nM
Ratio IC50 (A549 [30]): 140
Activity (SiHa [31]): 2.7
IC50 (SiHa [32]): 1700 nM
IC50 (SK-OV-3 [33]): 0.028 nM
IC50 (HCT-116 [34]): 1700 nM
IC50 (HCT-116 [35]): 15 nM
Ratio IC50 (HT-29 [36]): 330
IC50 (HT-29 [37]): 0.018 nM
IC50 (A549 [38]): 950 nM
